Compounds with a hit are over-represented: about 27% of the library has one in this group of screens.
CYP2C19 act – cytochrome P450 2C19 (human) activation; P33261; recombinant CYP2C19, luciferin-H EGE luminescence; stronger effect = higher value; 0 = fully inhibited enzyme, 1 = untreated enzyme; activation factor at 5 µM; 96,000 tested, under 10 active;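 active = activation factor of at least 2 at 5 µM in the primary screen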
CYP2C19 inhib – inhibitors of human CYP2C19. 96,000 tested, 21% active. CYP2C19 Supersomes, luciferin-H EGE luminescence, 30 min. AID 778. inhibition, % at 5 µM. P33261;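 active = CYP2C19 inhibition above a set limit at 5 µM in the primary screen, cut at about 50% in these data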
Rev-RRE block – HIV Rev-RRE protein-RNA interaction inhibition. P05866. Rev peptide-RRE RNA binding, FRET. inhibition, % at 8 µM. 97,000 tested, 0.79% active. AID 704;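 active = inhibition above the screen-wide mean plus 3 SD, cut at about 35% in these data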
Target sequence (P05866 whole entry, looked up): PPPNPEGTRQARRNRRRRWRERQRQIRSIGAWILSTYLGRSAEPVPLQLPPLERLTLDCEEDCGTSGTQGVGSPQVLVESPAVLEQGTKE
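Test system: Cy5-tagged RRE RNA duplex with fluorescein-tagged Rev peptide | Read-out: % inhibition of FRET ratio versus controls | Probe or stimulus: Labelled Rev peptide | Incubation: 5 min RNA-compound premix plus 15 min binding step, 25 °C | Technique: FRET fluorescence readout | Benchmarks: DMSO low control, neomycin B high control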
CYP2C9 inh – human CYP2C9 inhibition; CYP2C9 Supersomes, luciferin-H conversion, luminescence; 96,000 tested, 20% active; AID 777; inhibition, % at 5 µM;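 active = blocking of liver enzyme CYP2C9 beyond about 50% at 5 µM, limit read from the data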
Target sequence (P11712 whole entry, looked up): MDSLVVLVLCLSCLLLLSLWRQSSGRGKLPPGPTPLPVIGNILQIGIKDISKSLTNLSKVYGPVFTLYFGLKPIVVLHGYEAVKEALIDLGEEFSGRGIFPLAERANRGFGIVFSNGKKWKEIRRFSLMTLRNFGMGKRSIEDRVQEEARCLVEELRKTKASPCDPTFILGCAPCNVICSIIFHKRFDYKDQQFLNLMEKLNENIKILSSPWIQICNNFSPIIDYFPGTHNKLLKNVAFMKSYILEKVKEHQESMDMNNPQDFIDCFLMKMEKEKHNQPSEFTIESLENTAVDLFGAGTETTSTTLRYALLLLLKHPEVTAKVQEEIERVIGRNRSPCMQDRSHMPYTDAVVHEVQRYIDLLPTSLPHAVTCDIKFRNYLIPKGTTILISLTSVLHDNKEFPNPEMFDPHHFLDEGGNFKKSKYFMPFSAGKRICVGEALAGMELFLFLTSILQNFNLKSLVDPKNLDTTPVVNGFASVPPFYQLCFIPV
CYP2C9 act – activators of human CYP2C9; recombinant CYP2C9, luciferin-H conversion, luminescence; stronger effect = higher value; factor 1 = untreated enzyme, 0 = blocked; AID 1024; P11712; 96,000 tested, 1.4% active; activation factor at 5 µM;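 active = activation factor of 2 or more for CYP2C9 at a 5 µM dose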
Cav32 inh – blocks human Cav3.2 T-type calcium channel | O95180 | Cav3.2-expressing cells, Fluo-4 calcium fluorescence FDSS; stronger effect = lower value | B-score at 10 µM | 100,000 tested, 4% active | AID 449739;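 active = single-dose well whose peak fluorescence ratio is a statistical outlier from its plate by either plate-standardised score or position-corrected B-score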
Hits are given with their value; - = inactive; . = no result shown.

SMILES	CYP2C19 act	CYP2C19 inhib	Rev-RRE block	CYP2C9 inh	CYP2C9 act	Cav32 inh
COC(=O)c1cc(Br)ccc1-c1ccc(/C=N/n2nnnc2N)o1	-	56	-	-	-	-
Cc1cc(C(=O)CSc2nnnn2-c2ccccc2)c(C)n1CCc1ccccc1	-	50	-	-	-	-
Cc1ccc(-n2nnc(-c3cccnc3Cl)n2)cc1	.	.	.	.	.	-
CC1=C(C(=O)OC(C)C)C(c2ccco2)NC(=O)N1 (stereo not given)	-	-	-	-	-	-
O=c1c2ccccc2nc(-c2ccccc2)n1CCN1CCOCC1	-	-	-	-	-	-
CCN(CC)C(=O)Cn1cnc2sc(C(=O)Nc3cc(OC)c(OC)c(OC)c3)c(C)c2c1=O	-	79	-	92	-	-
COc1ccc2c(c1)c(=O)c(Br)c(C)n2Cc1ccccc1	-	-	.	-	-	-
CN(c1ccccc1C(N)=O)S(=O)(=O)c1ccccc1	.	.	-	.	.	-
CCOc1ccc(NC(=O)CC2C(=O)N(c3ccccc3)C(=S)N2Cc2ccccn2)cc1 (stereo not given)	-	-	-	-	-	-
C=C1[C@@H](C)C2[C@H](Cc3ccccc3)NC(=O)[C@]23OC(=O)CC[C@H](O)CCC[C@H](C)C/C=C/[C@H]3[C@@H]1O (stereo not given in full)	.	.	.	.	.	-
O=C(Oc1ccc(N(Cc2cccs2)C2=NS(=O)(=O)c3ccccc32)cc1)c1ccccc1F	-	69.0	-	97.3	-	-
Cc1ccc2cccc(S(=O)(=O)N3CCN(c4cccc(Cl)c4)CC3)c2n1	-	92	-	-	-	-
C=CCc1ccccc1OCC(O)CNC(C)C (stereo not given)	.	.	.	.	.	-
Clc1ccc(-c2nn3cnnc3s2)c(Cl)c1	-	89	.	-	-	-
COc1ccc(S(=O)(=O)N(CCc2ccccc2)CC(=O)O)cc1Cl	-	-	-	-	-	-
O=c1[nH]c2c(s1)C(c1ccccc1)C1C3CCC(C3)C1S2 (stereo not given)	-	-	-	-	-	-
CC(C)NC(=O)N(O)C1N(Cc2ccc3c(c2)OCO3)C(=S)SC1(C)C (stereo not given)	-	98.3	-	94.3	-	-
CCOCCCNC(=S)N1C2CCC1CC(NC(=O)NC13CC4CC(CC(C4)C1)C3)C2 (stereo not given)	-	-	-	-	-	-
CCOC(=O)N1CCN(C(=O)CSCc2nc(-c3ccccc3C)oc2C)CC1	-	58.9	-	-	-	-
Cc1ccc2c(c1)nnn2C1CCN(C(=O)c2cccs2)CC1	-	67	-	72	-	-
COc1ccc(C2CC(=O)c3cnc(N4CCN(Cc5ccccc5)CC4)nc3C2)cc1 (stereo not given)	-	80	-	94	-	-
COc1ccc(NC(=O)NCCCN2CCCC2=O)c(OC)c1	-	54	-	-	-	.
O=C(CSc1ncnc2c1oc1ccccc12)Nc1nc2ccccc2s1	-	-	-	77	-	-
COc1ccc(CNC(=O)C(c2ccc(C)o2)N(Cc2cccs2)C(=O)Cc2cccs2)cc1 (stereo not given)	.	.	-	.	.	-7.6
COC(=O)c1c(NC(=O)CN2CCN(Cc3ccc4c(c3)OCO4)CC2)sc(C)c1C	-	50.3	-	71.4	-	-
SMILES	CYP2C19 act	CYP2C19 inhib	Rev-RRE block	CYP2C9 inh	CYP2C9 act	Cav32 inh
Cc1ccccc1-n1c(SCC(=O)Nc2ccc3c(c2)OCO3)nnc1-c1ccccn1	.	.	-	.	.	-
CC(NC(=O)Cn1nc(C(=O)O)c2ccccc2c1=O)c1ccccc1 (stereo not given)	.	.	-	.	.	-
O=S(=O)(Cc1cccc(F)c1)c1c[nH]c2ccccc12	-	100	-	81	-	-
CCCOc1ccc(NCC(=O)Nc2ccc(C)cc2C)cc1	.	.	-	.	.	-
CC(Sc1nc2ccccc2n1C)C(=O)NC(c1ccccc1)c1ccccc1 (stereo not given)	.	.	-	.	.	-9.34
COc1ccc(Cl)cc1NC(=O)C1CCCN(S(=O)(=O)c2cccc3nonc23)C1 (stereo not given)	.	.	-	.	.	-
Cc1ccc(C2CC(=O)c3cnc(N4CC(C)CC(C)C4)nc3C2)cc1 (stereo not given)	-	-	.	-	-	.
Cc1cccc(NC(=O)c2c(O)c3cccc4c3n(c2=O)CC4)c1	.	.	-	.	.	.
O=C(Nc1ccc(-c2csc(Nc3ccccc3)n2)cc1)c1cc([N+](=O)[O-])cc(C(F)(F)F)c1	.	.	.	.	.	-
Cc1noc(/C=C/c2ccco2)c1S(=O)(=O)N1CCC(C(=O)N2CCc3ccccc3C2)CC1	-	-	-	73	-	.
COc1ccc(C2(C(=O)NCC3CCCO3)CCOCC2)cc1 (stereo not given)	-	-	-	-	-	-
OCCCn1c(-c2ccccc2)n[nH]c1=S	.	.	-	.	.	-
COc1ccc(O)c(C(=O)c2cc(C#N)c(=O)n(CCN3CCOCC3)c2)c1	-	-	-	-	-	-
O=C(O)Cn1cc(C(=O)c2ccco2)c2ccccc21	-	-	-	-	-	-
CCOC(=O)CSc1nc(N)c2c3c(sc2n1)CCCC3	-	-	-	62	-	-
O=C(c1ccco1)N1CCN(S(=O)(=O)Cc2ccc(Cl)cc2)CC1	-	78	-	-	-	-
Cc1ccc(C(=O)CNc2nc3c(c(=O)[nH]c(=O)n3C)n2Cc2ccccc2)cc1	-	88	-	79	-	-
COc1ccccc1C(=O)N1CCN(S(=O)(=O)c2ccccc2)CC1	-	93	-	52	-	-
C=CCN1CN(S(=O)(=O)c2cccs2)c2nc3ccccc3nc21	-	62.9	-	-	-	-
CC(c1ccccc1)n1cc(C(=O)NCc2cccnc2)nn1 (stereo not given)	-	-	-	-	-	-
CC1CCCCN1C(=O)CSc1nnc(-c2ccco2)n1CC1CCCO1 (stereo not given)	-	83.2	-	-	-	-
Cc1ccccc1-n1c(Cn2c(=O)sc3ccccc32)nnc1SCC(N)=O	-	-	.	-	-	-
C=C(C)C1(O)OC(=O)C=C1OC (stereo not given)	.	.	.	.	.	-
O=C(NCc1nc2ccccc2[nH]1)C1=C[C@H](c2ccc3c(c2)OCO3)C[C@H](OCCCCO)O1	.	.	.	.	.	-
Fc1cccc(C[n+]2csc3ccccc32)c1	-	-	-	62	-	-
C=CC[C@@H]1C=C(C)C[C@H](C)C[C@H](OC)[C@H]2O[C@@](O)(C(=O)C(=O)N3CCCC[C@H]3C(=O)O[C@H](/C(C)=C/[C@@H]3CC[C@@H](O)[C@H](OC)C3)[C@H](C)[C@@H](O)CC1=O)[C@H](C)C[C@@H]2OC	.	.	.	.	.	-
Cc1ccc(S(=O)(=O)N2CCCC2C(=O)Nc2nc3ccccc3s2)cc1 (stereo not given)	-	97	-	86	-	-
Cc1ccc(C2=N/C(=C\c3cccs3)C(=O)N2Nc2ccccc2)cc1	-	-	-	-	-	-

Source: PubChem BioAssay (several laboratories)
